KCC2 mod: KCC2 (human) Cl- transport modulation | 190,000 compounds, 2.2% hits | B-score of Tl+ flux slope (higher = more flux/activation; lower = inhibition) at 10 µM | KCC2 cells, thallium flux FluoZin-2 fluorescence | Q9H2X9;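 active = thallium flux slope and its plate-corrected score both differing from the plate sample mean at a set confidence after two filtering rounds, in either direction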;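 note: slope of fluorescence scaled to starting intensity during 10 to 20 s after thallium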
WT yeast gro inh: growth inhibition of WT yeast, mitochondrial fusion screen | inhibition, % at 10 µM | mitochondrial fusion phenotypic screen, WT strain | AID 1362 | 190,000 compounds, 2.1% hits; in the data active = inhibition above about 58%; tested in S. cerevisiae
14-3-3 Bad inh: disrupts binding of bovine 14-3-3 zeta to phospho-Bad peptide | P63103 | TR-FRET 14-3-3zeta/Dy647-pBad peptide displacement, 1 h | inhibition, % at 21.7 µM | 220,000 compounds, 0.71% hits | AID 781;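 active = inhibition above about 70%, limit read from the data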;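 note: 0% = full 14-3-3 plus peptide FRET controls and 100% = background without 14-3-3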
Target sequence (P63103 whole entry, looked up): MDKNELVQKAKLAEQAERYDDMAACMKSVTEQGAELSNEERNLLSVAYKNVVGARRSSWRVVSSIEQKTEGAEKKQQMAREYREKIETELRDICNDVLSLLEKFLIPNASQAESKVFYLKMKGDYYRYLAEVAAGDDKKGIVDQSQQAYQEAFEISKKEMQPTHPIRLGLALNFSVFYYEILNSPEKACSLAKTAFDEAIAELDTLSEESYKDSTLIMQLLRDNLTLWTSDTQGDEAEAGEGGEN
ROMK mod: modulators of human ROMK potassium channel; Tet-inducible ROMK, thallium flux fluorescence; actives lie on both sides; P48048; 130,000 compounds, 2% hits; B-score at 10 µM;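 active = signal ratio slope over the read window, or its plate-corrected B-score, at least 3 SD from the plate mean, either direction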;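 note: B-score of the F/F0 ratio slope over 7 to 12 s after thallium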
NCF1 inh: blocks human p47phox regulatory protein of NADPH oxidases; P14598; p47phox/p22phox peptide binding, fluorescence polarization, 2 h; inhibition, % at 24.7 µM; 220,000 compounds, 0.53% hits; AID 1274;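 active = inhibition above about 30%, limit read from the data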;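 note: 0% = p47phox with labelled peptide and 100% = labelled peptide alone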
RBBP9 inh: inhibitors of human serine hydrolase RBBP9 | inhibition, % at 7.94 µM | recombinant RBBP9, FP-Rh probe fluorescence polarization | O75884 | 220,000 compounds, 0.2% hits;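 active = inhibition above the campaign mean of all tested compounds plus 3 SD, cut at about 14% in these data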;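 note: plate controls were DMSO wells with RBBP9 for no effect and wells lacking RBBP9 protein for full effect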
Target sequence (O75884 whole entry, looked up): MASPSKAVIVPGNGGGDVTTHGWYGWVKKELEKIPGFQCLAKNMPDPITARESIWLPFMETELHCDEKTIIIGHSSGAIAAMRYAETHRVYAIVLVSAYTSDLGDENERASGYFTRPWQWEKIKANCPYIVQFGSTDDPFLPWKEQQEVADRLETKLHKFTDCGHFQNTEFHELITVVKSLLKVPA
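system = RBBP9 protein | input = RBBP9 at 2.5 µM in dispensed solution, before mixing | measured by = fluorescence polarization (mP), excitation 525 nm, emission 598 nm | incubation = enzyme-compound preincubation 30 min, then probe labeling 45 min, 25 °C | buffer or medium = Tris-NaCl-Pluronic buffer, pH 8.0 | compound = single dose 7.94 µM | also added = FP-Rh probe, 375 nM dispensing solution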
ROMK hit retest: confirmation of human ROMK potassium channel modulators. AID 1917. 3,000 compounds, 54% hits. normalized thallium flux (F/F0 slope) at 10 µM. shares compounds with ROMK mod. ROMK thallium flux, fluorescence ratio; hits give low values;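 active = Flux at 10 µM at least 3 SD below or above vehicle control mean in one or both replicates; inconclusive = no clear call, values can overlap the other calls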
The depositor's hits bear a star; ? = inconclusive; nt = no result shown. Compounds with a hit are over-represented: about 5.8% of the library has one in this group of screens.

SMILES	KCC2 mod	WT yeast gro inh	14-3-3 Bad inh	ROMK mod	NCF1 inh	RBBP9 inh	ROMK hit retest
Fc1ccc(-c2cnn3c(-c4cccs4)ccnc23)cc1	0.4	5	-2	-2.3*	-4	9	0.063*
CCSc1nnnn1-c1ccccc1	0.75	1	8	0.035	-5	-10	nt
O=C(Nc1ccc2c(c1)nc1n2CCN(C2CCCCC2)C1)NC1CCCCC1	nt	-13	34	-3.1*	4	-1	0.042*
CCCc1cnc(N2CCN(S(=O)(=O)c3cccs3)CC2)nc1	0.085	nt	-2	nt	11	0	nt
CCN(CC)CCNC(=O)C1CCC(=O)N1CCc1ccccc1 (stereo not drawn)	nt	18	8	0.24	-12	-8	nt
Cc1nn(C)c(C)c1/C=C/C(=O)c1ccc(Cl)cc1Cl	-0.98	17	-8	0.4	-13	-4	nt
C=CCn1c(SCC(=O)N2CCc3ccccc3C2)nc2sc(CC)cc2c1=O	-0.61	21	-12	nt	-4	-5	0.082
CCn1c(CNc2cccc(Cl)c2)nnc1SCC(=O)OC1CCCCC1	-2.1	25	-2	nt	-11	-5	0.062*
Cc1cccc(NC(=O)Cn2c(O)c(N=NC(N)=S)c3ccccc32)c1	0.39	nt	1	nt	1	-13	nt
Cn1c(=O)c2c(nc(Br)n2CCCc2ccccc2)n(C)c1=O	nt	-15	1	-4.1*	-4	-5	0.063*
O=C(CCCC(=O)OCC(F)(F)C(F)F)Nc1ccccc1F	-0.34	-1	-17	1	-1	-3	nt
COc1ccc(Oc2ccc(S(=O)(=O)N3CCCCC3)cc2S(=O)(=O)N2CCCCC2)cc1	-0.4	-16	-3	-5.7*	-10	-2	0.047*
Cc1ccc(OCC(=O)Nc2ccc(N3CCN(C(=O)c4ccco4)CC3)cc2)cc1	0.077	15	5	0.44	6	0	nt
COCCNC(=O)Cn1cc(S(=O)(=O)N2CCN(c3ccccc3F)CC2)c2ccccc2c1=O	0.42	-3	1	-2.3*	-7	-6	0.075
CCOc1cc(CN2CCN(C(=O)c3ccco3)CC2)ccc1OC	0.24	5	61	-0.48	-8	-8	nt
O=CN1CCCN(Cc2nc(-c3cccc(Cl)c3)no2)CC1	0.99	0	-5	1	-1	-3	nt
CCCC1(C(=O)OCC)NC(c2ccc(O)cc2)C2C(=O)N(c3ccc4c(c3)OCCO4)C(=O)C21 (stereo not drawn)	1.6	-6	-3	1.2*	-12	1	0.075
Cc1cccc(CN2CCN(C(=O)CCl)CC2)c1	0.33	-14	20	nt	-8	-4	nt
CCN(CC)c1ccc(CNCc2cccs2)cc1	0.15	-20	5	0.017	-2	-10	nt
CCOC(=O)C1=C(Cc2ccc(F)cc2)C(=O)c2ccccc2C1=O	-0.065	16	-3	-3.3*	1	-4	0.061*
CCOC(=O)CC1COCCN1C(=O)CCc1nnc(-c2ccsc2)o1 (stereo not drawn)	-0.2	1	-5	1	-1	-5	nt
Cc1[nH]c2ccccc2c1CN1CCN(c2ccccn2)CC1	0.14	nt	0	-3.7*	-16	-4	0.065*
CC(C)c1ccc(/C=N/NC(=O)CC(=O)NC2CCCCC2)cc1	0.26	-9	-6	-9.2*	9	-8	0.072
CN(C)CCCN(C(=O)c1ccco1)c1nc2ccc(Cl)cc2s1	1.4	16	9	-4.1*	-4	-4	?
COCc1cc(=O)[nH]c2c1c(-c1ccccc1)nn2C	0.31	nt	4	0.033	-9	-9	nt
SMILES	KCC2 mod	WT yeast gro inh	14-3-3 Bad inh	ROMK mod	NCF1 inh	RBBP9 inh	ROMK hit retest
CCn1c(CC(=O)Nc2ccccc2)n[nH]c1=S	0.062	0	5	-0.73	-7	-3	nt
O=C(Nc1nc2ccc(S(=O)(=O)N3CCCCC3)cc2s1)c1cccnc1	nt	0	13	1	-29	-4	nt
CCOc1ccc(C(=O)c2cc([N+](=O)[O-])ccc2N2CCOCC2)cc1	0.12	-4	2	6.7*	-130	-8	0.086
NC(=O)c1cc2cc(Cl)ccc2o/c1=N/NC(=O)c1cccs1	-0.025	nt	7	0.059	-4	-5	nt
O=C(c1ccccc1)N(C1=NCCCCS1)c1ccccc1	-0.42	-17	0	nt	-1	-4	nt
CC/C(C)=N/Nc1nc2c(c(=O)[nH]c(=O)n2C)n1CCc1ccccc1	0.22	-4	-13	nt	-2	5	nt
Cc1cc(Sc2ncnc(N)c2[N+](=O)[O-])ncn1	-1.3	-11	13	-0.97*	-1	-5	0.078
CCN(CC(=O)Nc1cccc(C(C)=O)c1)S(=O)(=O)c1ccc(C)cc1	-1.2	-3	-1	-0.075	-1	-6	nt
CCOc1ccc2nc(NCCCNC(=O)c3cc(OC)c(OC)c(OC)c3)c(C#N)cc2c1	nt	nt	0	nt	-19	-6	0.074
O=C1C(Br)=Cc2cccc3cccc1c23	-0.52	nt	-3	nt	31*	-1	0.049*
COCCN(CC(=O)NC1CCCCC1)C(=O)/C=C/C(=O)c1ccc(OC)cc1O	0.03	-5	3	-5*	-7	-7	0.053*
CCCCC(CC)CNC(=O)C(=O)c1ccccc1NC(C)=O (stereo not drawn)	1.1	-12	-15	-0.13	-12	-6	nt
CN(C(=S)Nc1ccc(F)cc1)C1(c2ccccc2Cl)CCCCC1=O (stereo not drawn)	0.09	12	0	nt	-7	-4	0.08
CCc1ccc(-c2nc(CSCC(=O)N3CCN(c4ncccn4)CC3)c(C)o2)cc1	nt	15	3	nt	-17	-7	0.064*
O=C(CCl)NC(Cc1ccccc1)c1ccccc1 (stereo not drawn)	0.78	-14	1	-0.4	-6	-5	0.087
Nc1[nH]n(-c2ccccc2)c(=O)c1N=Nc1ccc2c(c1)OCO2	1.4	nt	0	nt	9	-1	0.086
CN(C)/C=C(\C#N)C(=O)N/N=C/c1ccccc1	0.19	-15	0	0.47	-3	1	nt
COc1ccc(/C=N/NC(=O)c2cccnc2)c(C(=O)O)c1OC	1.3	nt	-6	nt	-4	-4	nt
CNC(=O)c1c(C)noc1C	0	-10	-4	nt	-1	-1	nt
CCCC(CCC(=O)Nc1ccn(-c2ccccc2)n1)C(=O)O (stereo not drawn)	-1.3	nt	1	0.67	5	-2	nt
